Source: ChEMBL document CHEMBL3351600, “Sulfur, selenium and tellurium pseudopeptides: synthesis and biological evaluation” (Bioorg Med Chem, 2014)

Experiments:
[1] = Growth inhibition of human COLO205 cells after 48 hrs; type: functional; conditions: COLO 205, 48 h; for CC50: read-out: pLC50 (the source's name) (converted); for TGI: read-out: pTGI (converted)
How it was run: (§1)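 NCI-60 human tumour cell line panel screen run at the US National Cancer Institute under its standard cytotoxicity protocol. It covers leukaemia, NSCLC, colon, CNS, melanoma, ovarian, renal, prostate and breast lines. An initial single-dose test was followed by five-dose testing with 48 h compound exposure.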

[2] = tested on: T47D; test: Growth inhibition of human T47D cells after 48 hrs; type: functional; conditions: for TGI: read-out: pTGI (converted)
How it was run: (§2)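 Run by the NCI 58-cell-line screen under its standard cytotoxicity protocol. Compounds were first tested at a single dose, then at five doses. Cells were exposed to compound for 48 h.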

[3] = tested on: Malme-3M; test: Growth inhibition of human MALME-3M cells after 48 hrs; type: functional; conditions: for CC50: read-out: pLC50 (the source's name) (converted); for TGI: read-out: pTGI (converted); how it was run: as §1
[4] = tested on: SR; test: Growth inhibition of human SR cells after 48 hrs; type: functional; conditions: for TGI: read-out: pTGI (converted); how it was run: as §2
[5] = tested on: CAKI-1; test: Growth inhibition of human CAKI-1 cells after 48 hrs; type: functional; conditions: CAKI-1, 48 h; for TGI: read-out: pTGI (converted); how it was run: as §1
[6] = tested on: A-431; test: Reduction in ROS in human A431 cells assessed as decrease in hydrogen peroxide level at 0.1 to 10 ng/ml after 1 hr by DCHFA assay; type: functional, cell-based
How it was run: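 A-431 cells were seeded at 10^5 per well and exposed to a range of compound concentrations for 1 h. They were then loaded with DCHFA probe for 30 min in the dark. Fluorescence was read immediately at ex/em 485/528 nm and expressed as arbitrary units per 10^5 cells.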

[7] = tested on: SK-OV-3; test: Growth inhibition of human SKOV3 cells after 48 hrs; type: functional; conditions: SK-OV-3, 48 h; for CC50: read-out: pLC50 (the source's name) (converted); for TGI: read-out: pTGI (converted); how it was run: as §2
[8] = tested on: ACHN; test: Growth inhibition of human ACHN cells after 48 hrs; type: functional; conditions: for TGI: read-out: pTGI (converted); how it was run: as §1
[9] = tested on: SN12C; test: Growth inhibition of human SN12C cells after 48 hrs; type: functional; conditions: for TGI: read-out: pTGI (converted); how it was run: as §2
[10] = Growth inhibition of human HCC2998 cells after 48 hrs; type: functional; conditions: HCC 2998, 48 h; for CC50: read-out: pLC50 (the source's name) (converted); for TGI: read-out: pTGI (converted); how it was run: as §1
[11] = tested on: MCF7; test: Cell cycle arrest in human MCF7 cells assessed as accumulation at S phase […] by propidium iodide staining-based flow cytometric analysis; type: functional
[12] = tested on: MCF7; test: Cell cycle arrest in human MCF7 cells assessed as accumulation at G0/G1 phase after 30 mins by propidium iodide staining-based flow cytometric analysis; type: functional
How it was run: (§3)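 MCF-7 cells (10^6) were treated with compounds for 24 h alongside a methanol vehicle control. They were fixed in cold 70% methanol at 4 °C for one day, washed in PBS and permeabilised with 0.1% saponin in PBS. They were then stained with propidium iodide plus RNase (1 mg/ml) for 30 min, and DNA-content distribution was read by FACScan flow cytometry.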

[13] = tested on: CCRF-CEM; test: Growth inhibition of human CCRF-CEM cells after 48 hrs; type: functional; conditions: for CC50: read-out: pLC50 (the source's name) (converted); for TGI: read-out: pTGI (converted); how it was run: as §1
[14] = tested on: MCF7; test: Cell cycle arrest in human MCF7 cells assessed as accumulation at G2/M phase after 30 mins by propidium iodide staining-based flow cytometric analysis; type: functional; how it was run: as §3

SMILES | GI50 [1] [µM] | CC50 [1] [µM] | TGI [1] [µM] | GI50 [2] [µM] | TGI [2] [µM] | GI50 [3] [µM] | CC50 [3] [µM] | TGI [3] [µM] | GI50 [5] [µM] | LC50 [5] [µM] | TGI [5] [µM] | GI50 [7] [µM] | CC50 [7] [µM] | TGI [7] [µM] | GI50 [8] [µM] | LC50 [8] [µM] | TGI [8] [µM] | LC50 [9] [µM] | GI50 [10] [µM] | CC50 [10] [µM] | further results
COc1ccc(N(CC(=O)NCCC[Te]c2ccccc2)C(=O)CNC(=O)OC(C)(C)C)cc1 | 2 | 7.24 | 3.8 | 11.2 | 40.7 | 15.8 | 69.2 | 33.1 | 2.09 | > 100 | 5.62 | 2.34 | 10 | 4.79 | 1.55 | > 100 | 8.71 | > 100 | 2.57 | 27.5 | LC50 [2]: > 100 µM; GI50 [4]: 1.66 µM; LC50 [4]: > 100 µM; TGI [4]: 7.76 µM; Activity [6]: Dose-dependent effect; GI50 [9]: 2.04 µM; TGI [9]: 5.01 µM; TGI [10]: 6.61 µM; Retention_time: 1.548 min
COc1ccc(N(CC(=O)NCCC[Te]c2ccccc2)C(=O)CCSC2=C(C)C(=O)c3ccccc3C2=O)cc1 | 1.86 | 6.61 | 3.47 | 1.55 | 3.55 | 2.24 | 8.32 | 4.37 | 3.09 | 21.4 | 6.17 | 1.86 | 8.71 | 3.98 | 1.35 | 6.76 | 3.02 | 23.4 | 1.23 | 9.33 | Activity [11]: 5.55%; Activity [12]: 88.62%; GI50 [13]: 0.417 µM; CC50 [13]: > 100 µM; TGI [13]: 2.51 µM; Activity [14]: 5.84%; TGI [10]: 3.39 µM; Retention_time: 0.938 min
CC1=C(SCCC(=O)OCC(=O)NCCC[Te]c2ccccc2)C(=O)c2ccccc2C1=O | 1.91 | 8.91 | 4.17 | 2 | 5.75 | 2.19 | 25.7 | 6.03 | 2.95 | 39.8 | 11.2 | 1.74 | 12.3 | 4.37 | 2.82 | 40.7 | 11 | 31.6 | 1.82 | 13.5 | LC50 [2]: > 100 µM; GI50 [13]: 2.4 µM; CC50 [13]: > 100 µM; TGI [13]: 18.6 µM; GI50 [9]: 1.86 µM; TGI [9]: 6.17 µM; TGI [10]: 4.57 µM; Retention_time: 0.928 min
COc1ccc(N(CC(=O)NCCC[Te]c2ccccc2)C(=O)c2ccccc2)cc1 | 2.57 | > 100 | 6.03 | 3.39 | 21.4 | 16.6 | 72.4 | 34.7 | 2.95 | > 100 | 14.8 | 2.57 | 35.5 | 6.03 | 3.16 | 39.8 | 9.55 | > 100 | 3.02 | 36.3 | LC50 [2]: > 100 µM; GI50 [4]: 2.82 µM; LC50 [4]: > 100 µM; TGI [4]: 10 µM; Activity [11]: 6.19%; Activity [12]: 85.01%; Activity [6]: Dose-dependent effect; Activity [14]: 8.8%; GI50 [9]: 2.69 µM; TGI [9]: 8.51 µM; TGI [10]: 8.13 µM; Retention_time: 0.89 min
